HSF1 activator: increases HSF-1 driven luciferase reporter signal. AID 504408. NIH3T3-HGL HSF-1 luciferase reporter, MG132, 8 h; 100% = twice DMSO control signal. activation, % at 9 µM. 1.7% of 300,000 active;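 active means mean replicate activation of at least 50% with a set share of replicates each reaching 50%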;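 further: 0% = median of the neutral control wells and 100% = twice that signal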
Jurkat NFkB inh: inhibitors of the PMA/ionomycin-induced NF-kB reporter in Jurkat cells; PMA/ionomycin-induced NF-kB luciferase reporter, luminescence; inhibition, % at 4 µM; 0.53% of 330,000 active; AID 435003; in the data active means inhibition above about 50%
HSF1 inhib: HSF1 inhibition. NIH3T3-HGL HSE-luciferase, MG132-induced, luminescence 8 h; hits give low values. activity change, negative = inhibition, % at 7.5 µM (by protocol). 0.77% of 300,000 active;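 active means more than half of replicate wells show activity change below -50%, luminescence cut by over half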;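 further: luciferase reports HSF-1 transcriptional activity via heat shock element; 0% = median of DMSO wells and -100% = zero luminescence signal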
697 NFkB inh: lowers PMA/ionomycin-induced NF-kB signal in 697 B cells. 697 B-cell NF-kB luciferase reporter, 16 h. inhibition, % at 4 µM. 0.33% of 330,000 active. AID 435022; in the data active means inhibition above about 35%
T cruzi inh: T. cruzi replication inhibition; T. cruzi beta-gal in NIH3T3, luminescence, 90 h; 1.4% of 300,000 active; AID 1885; inhibition, % (test concentration not listed);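 active means mean inhibition across valid replicates above about 55%, limit read from the data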;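 further: signal also drops with host cell toxicity which is not excluded here; 0% = plate median of DMSO wells and 100% = zero luminescence signal; higher percent means less beta-gal luminescence so fewer parasites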
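System – NIH/3T3 host cells with β-galactosidase reporter T. cruzi · Doses – single 50 nL compound addition per well in DMSO · Reagent – 5000 T. cruzi trypomastigotes/well · Medium – Low-serum DMEM with 2% FBS · Timing – ≥90 h infection period, 3 h prior cell attachment · Evaluation – parasite load inhibition, % · Technique – GalScreen luminescence, 60 min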
GPR7 antag: human neuropeptides B/W receptor 1 antagonism. P48145. GPR7-expressing cells, fluorescence antagonist assay. inhibition, % at 4.4 µM. 1.1% of 290,000 active; in the data active means inhibition above about 16%, passing the limit was not always enough;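 further: cells stimulated with the agonist NPW; 0% = agonist with vehicle and 100% = vehicle without agonist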
Target sequence (P48145 whole entry, looked up): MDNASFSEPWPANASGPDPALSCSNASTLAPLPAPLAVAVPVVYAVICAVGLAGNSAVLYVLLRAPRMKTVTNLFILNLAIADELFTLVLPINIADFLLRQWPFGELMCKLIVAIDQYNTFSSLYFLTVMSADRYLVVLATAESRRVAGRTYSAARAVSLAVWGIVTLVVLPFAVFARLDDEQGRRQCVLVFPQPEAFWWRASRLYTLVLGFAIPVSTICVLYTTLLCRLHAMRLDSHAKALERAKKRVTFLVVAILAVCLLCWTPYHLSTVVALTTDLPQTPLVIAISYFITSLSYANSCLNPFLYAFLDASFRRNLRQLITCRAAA
* hit, by the source's call; · = not tested or not shown. Shown are actives, neighbours in structure and some others; about 4.8% of the full set was active somewhere.

SMILES	HSF1 activator	Jurkat NFkB inh	HSF1 inhib	697 NFkB inh	T cruzi inh	GPR7 antag
COc1ccccc1NS(=O)(=O)c1cc(NC(=O)C2CCC2)ccc1N1CCCCC1	1.3	-13.7	15.6	8.9	57.3*	-10.3
Cc1ccc(C(=O)N2CCC(C)CC2)cc1C	21.6	-21.0	-3.8	-13.3	-10.4	-3.4
COc1ccc(CNS(=O)(=O)c2ccc(-c3ccc(=O)[nH]n3)s2)cc1OC	17.2	0.6	2.9	11.6	2.0	-3.6
CCN1/C(=C/c2ccc3cc(C)ccc3[n+]2CC)Sc2cc(C)ccc21	·	·	·	·	·	-1.3
CC(=O)N(/N=C1\Sc2ccccc2C1=O)c1ccccc1C	26.5	-97.0	16.7	-88.7	-2.9	21.7
COc1ccc(CNC(=O)C(c2ccc(C)o2)N(C(=O)c2snc(C(N)=O)c2N)c2ccccc2OC)cc1 (stereo not given)	57.5*	-21.2	18.7	18.9	19.8	-6.4
CC(C)(C)OC(=O)N1CCC(c2c(C(=O)NCC3CCN(C4CCCC4)C3)cnn2-c2cccc(Cl)c2)CC1 (stereo not given)	-4.8	-7.0	-8.1	-28.8	14.0	7.3
CCCCOc1ccc(C(=O)Nc2ccc(C)cc2[N+](=O)[O-])cc1	17.3	-12.3	9.2	-18.2	4.1	-6.8
Cn1c2ccccc2c(=O)c2cc(C#CC3(O)CCCCC3)ccc21	-86.7	-81.3	-84.7*	-151.8	4.8	-1.5
O=C(O)CC1(CC(=O)N2CCOCC2)CCCC1	-5.0	9.8	0.7	13.3	-13.0	-15.1
Cc1ccc(C)c(S(=O)(=O)N2CCN(C(=O)c3ccccn3)CC2)c1	·	7.3	·	8.2	·	·
C/C(N)=C(/C#N)C(=O)CSc1nc2cc(Cl)ccc2c(=O)n1Cc1ccco1	22.4	-1.2	16.4	-11.2	58.8*	-1.5
Cc1cc(CN2CCN(CCC#N)CC2)c(O)c(C2(C)CCCCC2)c1	-6.3	-1.4	0.6	-16.1	54.9*	-15.2
O=C1CC(c2ccc3c(c2)OCCO3)Oc2ccccc21 (stereo not given)	37.4	-82.9	33.9	-78.3	4.4	11.9
CCCNC(=O)c1noc2c1CCc1cc(OC)ccc1-2	66.7*	-115.5	17.6	-129.1	-18.6	-4.5
CCOc1ccccc1-c1nc(-c2ccc(NC(=O)Cc3ccccc3OC)cc2)no1	7.5	5.9	-0.4	-16.7	56.3*	-10.2
CC(C)[C@H](NC(=O)c1ccco1)C(=O)OCC(=O)Nc1ccccc1OC(F)F	2.4	-10.2	-3.0	14.4	-12.0	1.7
COCCNC(=O)CN1N=C(c2ccc(C)cc2)CCC1=O	-12.5	0.4	-1.8	10.0	0.5	-0.7
O=C(/C=C(\c1ccc(Cl)cc1)n1cncn1)c1ccc(Cl)cc1	2.7	-7.1	3.5	27.5	65.5*	2.7
COc1cc2c(cc1OC)[C@@H]1Cc3ccc(OC)c(OC)c3CN1CC2	-21.7	-7.5	-10.1	-9.4	56.3*	-13.3
COc1cccc(C2N(Cc3ccccc3)C(=O)C2(F)F)c1OC (stereo not given)	0.9	0.7	2.9	-9.3	4.4	0.6
Cc1cccc(NC(=O)c2ccc(S(=O)(=O)N3CCOCC3)cc2)n1	-12.7	6.1	4.4	9.9	0.4	-18.3
CNC(=S)N1N=C(c2ccc(Br)cc2)CC1c1ccc(N(C)C)cc1 (stereo not given)	12.9	-5.6	14.2	-10.5	49.4	5.9
CCCC(=O)N1CCN(c2ccc(NC(=O)c3cccs3)cc2)CC1	52.7*	-3.5	29.8	-9.2	-6.3	-9.9
CCOc1ccc(-c2nnn(CC(=O)NCc3ccco3)n2)cc1	-0.2	10.4	8.5	22.2	-16.5	-7.2
CN(C)C(CNc1ncnc2sc3c(c12)CCCC3)c1ccco1 (stereo not given)	-15.5	4.6	-8.1	-15.1	10.7	-0.8
Cc1nn(-c2ccccc2)c(N2CCCC2)c1/C=N/NC(=O)c1cc(-c2cccnc2)nc2ccccc12	-8.0	6.6	-4.6	29.1	57.1*	-15.3
Cc1ccc(C)c(S(=O)(=O)N2CCN(C(=O)CCc3c[nH]c4ccccc34)CC2)c1	·	-4.0	·	12.4	·	·
CN1CCN(c2ccc(NC(=O)c3ccc([N+](=O)[O-])o3)cc2Cl)CC1	-79.3	25.3	-77.5*	-9.8	10.1	-4.3
